These results are taken from PMC6571060 (Cancer research, 2019).

Each structure is given as a SMILES string. “Also recorded” adds a separate entry of the source.

In general, Kd refers to the constant that tells how readily two partners part at equilibrium. Broadly, the IC50 is the concentration that inhibits the measured activity by half.

The subject of data set [1] is mut-KRasG12V H441 xenograft. Briefly: Antitumor activity, H441 xenograft. The class given is in vivo, NOD-SCID mice. The note with it: 200 mg/kg ip daily for up to 20 days. An outline of the steps:
(§1)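 About 10⁷ log-phase NSCLC cells in 0.2 mL PBS were injected subcutaneously into the flank of female NOD-SCID mice, 10 per group. Daily 200 mg/kg ip dosing began at tumor volumes of 50–150 mm³, for 20 days (A549, H441) or 21 days (H1975). Caliper volumes were taken twice weekly and body weight weekly. P values were computed at end of dosing.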

For data set [2], the system named is p-Egfr, activated RalB and Rho in A549 NSCLC tumor xenografts. Briefly: Western blot / GTP activation of downstream signaling in A549 tumor xenografts. The class given is in vivo, mice. The note with it: 200 mg/kg ip. Put shortly:
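A549 xenograft tumors were sampled at 4 and 24 hr after a single 200 mg/kg ip dose, and 4 hr after the last dose of 6 days' daily dosing, 4 mice per time point. Blots probed phospho-Egfr Tyr1068 and other signaling proteins. RalA/B, Rho and total Ras GTP were measured by activation kits.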
(A western blot detects proteins with antibodies after separation by electrophoresis.)

For data set [3], the target named is T1, PH domain of Cnk1 (Homo sapiens, UniProt Q969H4).
T1 sequence (Q969H4 403-502 limits assumed): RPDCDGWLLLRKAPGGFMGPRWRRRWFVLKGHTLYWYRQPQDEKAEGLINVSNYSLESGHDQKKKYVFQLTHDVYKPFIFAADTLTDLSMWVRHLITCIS
Nature of the data set: SPR binding to the Gst-tagged PH domain of Cnk1. The note with it: read-out: Cnk1 binding Kd, SPR spectroscopy. An outline of the steps: (§2)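 The Cnk1 PH domain was expressed with an N-terminal glutathione S-transferase fusion and captured on a CM5 chip with a Gst capture kit. Compound binding or PtdIns(3,4,5)P₃ displacement was run by SPR on a Biacore T200.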
(In general: SPR reads the build-up and loss of mass on a sensor chip optically.)

The next data set concerns wt-KRas NSCLC cells. Briefly: 3D growth inhibition. The class given is cell-based. Put shortly: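 NSCLC lines were tested for mycoplasma and authenticated before study and every 2 months in culture. Anchorage-independent growth was measured in soft agarose using a modified 96-well method, with test compound present. IC50 values were derived for 3D growth inhibition.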
The target of data set [4] is T2, Cnk1 and mut-KRas co-localization in HEK293 cells (Homo sapiens, UniProt Q969H4).
T2 sequence (Q969H4 1-720): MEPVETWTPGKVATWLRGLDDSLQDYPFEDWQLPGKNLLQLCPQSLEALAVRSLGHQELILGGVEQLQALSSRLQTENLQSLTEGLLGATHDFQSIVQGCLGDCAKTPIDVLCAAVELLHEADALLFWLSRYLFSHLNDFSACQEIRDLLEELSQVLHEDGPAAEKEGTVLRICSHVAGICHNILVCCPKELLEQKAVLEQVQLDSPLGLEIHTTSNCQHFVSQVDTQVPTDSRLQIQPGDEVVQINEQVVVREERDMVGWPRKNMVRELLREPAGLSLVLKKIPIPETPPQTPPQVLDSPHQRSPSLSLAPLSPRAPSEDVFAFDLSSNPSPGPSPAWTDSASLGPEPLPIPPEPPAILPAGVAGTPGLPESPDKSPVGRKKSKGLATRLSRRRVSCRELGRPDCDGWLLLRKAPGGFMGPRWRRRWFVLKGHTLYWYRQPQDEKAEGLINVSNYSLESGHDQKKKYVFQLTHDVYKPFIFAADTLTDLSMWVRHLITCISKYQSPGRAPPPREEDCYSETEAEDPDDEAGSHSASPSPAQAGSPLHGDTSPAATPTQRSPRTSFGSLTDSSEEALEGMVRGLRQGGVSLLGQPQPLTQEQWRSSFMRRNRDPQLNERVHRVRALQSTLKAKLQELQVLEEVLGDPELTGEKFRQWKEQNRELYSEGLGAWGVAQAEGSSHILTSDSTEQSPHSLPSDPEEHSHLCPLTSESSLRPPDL
Briefly: Confocal microscopy / FLIM of Cnk1-GFP and mut. The format is cell-based. An outline of the steps:
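HEK293 cells co-expressed Cnk1-GFP and mut(G12D)-KRas-RFP and were incubated 1 hr with 50 μM test compound. Confocal laser scanning microscopy assessed membrane co-localization. FLIM average fluorescence lifetime was taken from co-localization images, with lifetime shortening from FRET indicating direct Cnk1–KRas interaction.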

The next data set relates to wt-KRas NSCLC cell lines. Briefly: 2D growth on plastic of NSCLC cell line panel. The class given is cell-based. Particulars: 72 hr.
For the next data set, the system named is Cell migration. Briefly: Cell migration. The class given is cell-based.
A short description of data set [5]: Pharmacokinetics in mice after intraperitoneal administration. The class given is in vivo. The note with it: 10 mg/kg.
Data set [6] addresses T1, PH domain of Cnk1. Briefly: SPR displacement of PtdIns. The class given is binding. The note with it: 50 μM. Put shortly: as §2
The nature of data set [7]: Mouse body weight during treatment. The class given is in vivo, NOD-SCID mice. Particulars: PHT-7.3 treatment, 200 mg/kg ip daily. Put shortly: as §1
The subject of data set [8] is wt-KRas H1975 NSCLC xenograft. Briefly: Antitumor activity, H1975 xenograft. The class given is in vivo, NOD-SCID mice. Particulars: 200 mg/kg ip daily for 21 days. Put shortly: as §1
For the next data set, the system named is mut-KRas NSCLC cells. Nature of the data set: 3D growth inhibition. The class given is cell-based. Particulars: read-out: Growth inhibition IC50 mut-Ras; mean IC50, 3D growth; H2122, Calu1, H2009, H441, H358, H1573, H23, H1373, A549, H1944, H647.
A further data set has as its system mut-KRas cells. Briefly: Cell proliferation in a small group of mut-KRas cells. The format is cell-based. An outline of the steps: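 Cells were exposed to test compound for 72 hr. Growth was then read by XTT cell viability assay.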
In data set [9] the test system is mut-KRas(G12S) A549 xenograft. Nature of the data set: Antitumor activity, A549 xenograft. The format is in vivo, NOD-SCID mice. The note with it: 200 mg/kg ip daily for up to 20 days. Put shortly: as §1
Data set [10] has as its system PH domains of Pdpk1, Btk, Akt1, and Plekha7. Briefly: SPR binding selectivity against other PH domains.
Another data set has as its system RalB and Rho activation. Nature of the data set: Western blot / GTP activation of downstream K-Ras signaling in mut-KRAS cells. The class given is cell-based. Particulars: panel of mut-KRAS cells, 24 hr. Put shortly:
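Mut-KRas NSCLC cells were exposed 24 hr to 25 μM test compound; A549 received a concentration range. Western blots used rabbit monoclonal phospho- and total-protein antibodies. RalA, RalB, Rho and Ras GTP levels were measured with activation kits per manufacturer instructions.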

Turning to `Cc1ccc(-c2csc(Cn3nc(CC4OCCCO4)c4ccccc4c3=O)n2)cc1` [PHT-7.3], the “Antitumor activity, H441 xenograft” value in data set [1] is listed as “cytostatic antitumor activity”. Further, in data set [2], the “Activated RalB and Rho signaling in tumor xenografts” value is “down-regulation of activated RalB and Rho signaling”; the “p-Egfr level in tumor xenografts” value is listed as “increased levels of p-Egfr”. Besides, on PH domain of Cnk1 [3], the Kd was 4.7 µM. For the same compound, the IC50 in the data set with wt-KRas NSCLC cells (read-out: Growth inhibition IC50 wt-KRas, mean IC50, 3D growth, H266, H1299, H1975, H3255, H1437, H2023) turned out to be 69 µM. For the same compound, the “3D anchorage independent growth of wt-KRas cells” value in the data set on wt-KRas NSCLC cells (soft agarose, except H1437 and H2023) is listed as “still not inhibited”. The “Binding of Cnk1 to mut-KRAS by FLIM lifetime” value in data set [4] (FLIM lifetime plots, compound-treated cells) is recorded as “inhibited the binding of Cnk1 to mut-KRAS; also recorded: inhibited Cnk1 interaction with mut-KRAS”. Also, the “Co-localization of Cnk1 and mut-KRas at the cell plasma membrane” value in [4] (confocal microscopy, HEK293 cells, 50 μM, 1 hr) is recorded as “blocked the co-localization”. In addition, in the data set on wt-KRas NSCLC cell lines, the “2D growth of wt-KRas NSCLC cell lines” value is “not inhibited except for two lines H1437 and H2023”. In addition, the Cell migration entry in the data set on Cell migration is recorded as “inhibited”. In data set [5], the “Pharmacokinetics Cl” value came to 133 mL·min/kg and the “Pharmacokinetics t½β” value came out at 4.33 h. The “Displacement of PtdIns(3,4,5)P3 binding to the PH domain of Cnk1” value on PH domain of Cnk1 [6] was “displaced; also recorded: displacement of PtdIns([3],[4],[5])P3 binding”. Moreover, in [7], the Body weight result was “no loss of body weight”. The “Antitumor activity, H1975 xenograft” value in data set [8] is on record as “not in the wt-KRas H1975 NSCLC xenograft”. The IC50 in the data set with mut-KRas NSCLC cells amounted to 19 µM. Further, the “Cell proliferation, small group of mut-KRas cells” value with mut-KRas cells is “inhibit cell proliferation”. The “Antitumor activity, A549 xenograft” value in data set [9] is recorded as “cytostatic antitumor activity”. Moreover, the “Binding to PH domain of Cnk1 compared to PH domains of Pdpk1, Btk, Akt1, and Plekha7” value in data set [10] is “selective binding”. In addition, in the data set on RalB and Rho activation, the “RalB and Rho activation in mut-KRAS cells” value is “decreased RalB and Rho activation”.
